# Results pooled from the literature.
# Protocols differ between the studies behind these lines.
# Cell line: A549
# Observed: cell growth or viability
Compound,technique,concentration,time,endpoint,result
CCCCCC(=O)Nc1ccc(-c2ccc3ncn(CCC)c(=O)c3c2)cn1,CCK-8,,72 h,IC50,0.17 µM
NCCC(=O)Nc1ccccc1/N=c1\cc(-c2ccc3nc(N)oc3c2)oc2ccc(F)cc12,CCK-8,1 µM,,inhibition,42.4%
O=C(Nc1ccc(Cl)cc1)Nc1ccc(-c2cn(Cc3ccc(Br)cc3)nn2)cc1,CCK-8,20 µM,72 h,viability,69.1%
NCC(=O)Nc1ccccc1/N=c1\cc(-c2ccc3c(c2)OCO3)oc2ccccc12,CCK-8,1 µM,,inhibition,-5.88%
Cc1cc(=O)oc2cc(OCCCCSC#N)ccc12,SRB,,,GI50,5 µM
COc1ccc(Cn2cnc3ccc(-c4ccc(NC(=O)c5ccccc5)nc4)cc3c2=O)cc1,CCK-8,,72 h,IC50,> 10 µM
CC(C)(C)[C@H](N)C(=O)Nc1ccccc1/N=c1\cc(-c2ccc3c(c2)OCCO3)oc2cc(F)ccc12,CCK-8,1 µM,,inhibition,-4.38%
O=C(Nc1ccc(Cl)cc1)Nc1cccc(-c2cn(Cc3cccc(Br)c3)nn2)c1,CCK-8,50 µM,72 h,viability,145%
COc1ccc2/c(=N/c3ccccc3NC(=O)[C@@H](N)C(C)(C)C)cc(-c3ccc4c(c3)OCO4)oc2c1,CCK-8,1 µM,,inhibition,-3.68%
COc1ccc(NC(=O)Nc2ccc(-c3cn(Cc4cccc(Cl)c4)nn3)cc2)cc1,CCK-8,50 µM,72 h,viability,91.2%
CCCn1cnc2ccc(-c3ccc(NC(=O)CNC(C)C)nc3)cc2c1=O,CCK-8,,72 h,IC50,> 10 µM
COc1ccc2/c(=N/c3ccccc3NC(=O)[C@@H](N)C(C)(C)C)cc(-c3ccc4c(c3)OCCO4)oc2c1,CCK-8,1 µM,,inhibition,6.77%
COc1ccc(NC(=O)NCc2cn(Cc3ccc(Br)cc3)nn2)cc1,CCK-8,20 µM,72 h,viability,102%
CCCCCCCCCCCCCCCCCCOc1cccc(CC(=O)OCC[N+]2(C)CCCCC2)c1,SRB,10 µM,,inhibition,9.38%
O=C(NCc1cn(Cc2ccc(Br)cc2)nn1)Nc1ccccc1Br,CCK-8,50 µM,72 h,viability,91.5%
CCCn1cnc2ccc(-c3ccc(NC(=O)c4ccccc4)nc3)cc2c1=O,CCK-8,,72 h,IC50,0.12 µM
O=C(Nc1ccc(Cl)cc1)Nc1cccc(-c2cn(Cc3ccc(Cl)cc3)nn2)c1,CCK-8,50 µM,72 h,viability,101%
COc1ccc(NC(=O)Nc2cccc(-c3cn(Cc4cccc(Cl)c4)nn3)c2)cc1,CCK-8,50 µM,72 h,viability,237%
O=C(NCc1cn(Cc2ccc(Cl)cc2)nn1)Nc1ccccc1Br,CCK-8,50 µM,72 h,viability,86.1%
CCCCC(=O)Nc1ccc(-c2ccc3ncn(CCCF)c(=O)c3c2)cn1,CCK-8,,72 h,IC50,1.79 µM
O=C(Nc1cccc(-c2cn(Cc3ccc(Br)cc3)nn2)c1)Nc1ccccc1Br,CCK-8,50 µM,72 h,viability,70.9%
O=C(Nc1ccccc1/N=c1\cc(-c2ccc3c(c2)OCO3)oc2ccccc12)N1CCOCC1,CCK-8,1 µM,,inhibition,13.8%
CCCCCCCCCCCCCCCCCCOc1cccc(CC(=O)OCC[N+](CC)(CC)CC)c1,SRB,10 µM,,inhibition,40%
COc1ccc(NC(=O)Nc2ccc(-c3cn(Cc4ccc(C)cc4)nn3)cc2)cc1,CCK-8,20 µM,72 h,viability,67.9%
O=C(Nc1cccc(F)c1)Nc1nc2cc(-c3ccc4ncn(Cc5ccccc5)c(=O)c4c3)ccc2s1,MTT,,72 h,IC50,3.49 µM
O=C(NCc1cn(Cc2ccc(Br)cc2)nn1)Nc1ccc(Cl)cc1,CCK-8,20 µM,72 h,viability,102%
O=C(Nc1ccccc1/N=c1\cc(-c2ccc3c(c2)OCO3)oc2ccccc12)N1CCNCC1,CCK-8,1 µM,,inhibition,-6.54%
COc1cccc(NC(=O)Nc2nc3cc(-c4ccc5ncn(Cc6ccccc6)c(=O)c5c4)ccc3s2)c1,MTT,,72 h,IC50,3.39 µM
CCCn1cnc2ccc(-c3ccc(NC(=O)CNCC)nc3)cc2c1=O,CCK-8,,72 h,IC50,3.42 µM
O=C(Nc1cccc(-c2cn(Cc3ccc(Cl)cc3)nn2)c1)Nc1ccccc1Br,CCK-8,20 µM,72 h,viability,159%
COc1ccc(NC(=O)NCc2cn(Cc3ccc(C)cc3)nn2)cc1,CCK-8,20 µM,72 h,viability,70.4%
NCCC(=O)Nc1ccc(/N=c2\cc(-c3ccc4c(c3)OCO4)oc3ccccc23)cc1,CCK-8,1 µM,,inhibition,-1.6%
CCCCCCCCCCCCCCCCCCOc1ccccc1CC(=O)OCC[N+](C)(C)C,SRB,10 µM,,inhibition,88.5%
CCC(=O)NCc1ccc(-c2cnc(C3CN(C(=O)c4cnc(NC(=O)[C@@H]5CC(C)(C)CN5)s4)C3)s2)c2ccccc12,,,14 days,GI50,> 3 µM
CCCCn1cnc2ccc(-c3ccc(NC(=O)Nc4ccc(OC)cc4)nc3)cc2c1=O,CCK-8,,72 h,IC50,> 10 µM
COc1ccc(NC(=O)Nc2ccc(-c3cn(Cc4ccc(Br)cc4)nn3)cc2)cc1,CCK-8,20 µM,72 h,viability,102%
CCCCCCCCCCCCCCCCCCOc1ccc(CC(=O)OCC[N+]2(C)CCCC2)cc1,SRB,10 µM,,inhibition,2.78%
CCCCn1cnc2ccc(-c3ccc(NC(=O)NCCC)nc3)cc2c1=O,CCK-8,,72 h,IC50,> 10 µM
Cc1ccccc1Cn1cc(-c2cccc(NC(=O)Nc3ccc(F)cc3)c2)nn1,CCK-8,50 µM,72 h,viability,175%
